Measured values pooled from the literature.
Each line is one published result; the experiments were not run side by side.
Target: Cytochrome P450 2D6 (CYP2D6, Homo sapiens, UniProt P10635)

Cc1ccc(C(=O)N2CCOC[C@H]2Cc2cccc(-n3nccn3)c2)c(-n2nccn2)c1  inhibition (enzyme activity, inhibitor; human, liver microsomes; 100 µM): 33%
Cc1cccc(F)c1N1CCC(N2Cc3cn(CC(C)(F)F)nc3N(Cc3ccccc3C(F)(F)F)C2=O)CC1  IC50 (enzyme activity, inhibitor; human, liver microsomes): > 10 µM
CN(Cc1cnc2nc(N)nc(N)c2n1)c1ccc(C(=O)N2CCCCC2)cc1  inhibition (enzyme activity, inhibitor, luciferase; 10 µM): -23.3%
Nc1ccc(S(=O)(=O)Nc2ccnn2-c2ccccc2)cc1  inhibition (enzyme activity, inhibitor; human, liver microsomes; 10 µM): -23%
C=C[C@H]1C[N@@]2CC[C@H]1C[C@@H]2[C@@H](O)c1ccnc2ccc(OC)cc12  inhibition (enzyme activity, inhibitor; human, liver microsomes; 1 µM): 80.8%
CC(=O)c1cccc(OCc2cc(C(=O)N(C)[C@@H](C)c3ccccn3)no2)c1  IC50 (enzyme activity, inhibitor; human, liver microsomes): > 30 µM
C=CC(=O)Nc1cc(Nc2nccc(Nc3cc(Cl)c(F)cc3C(C)(C)O)n2)c(OC)cc1N1CC[C@@H](N(C)C)C1  inhibition (enzyme activity, inhibitor; human, liver microsomes; 10 µM): < 20%
C[C@H]1C[C@@H](N2C(=N)N[C@](C)(c3cccc(NC(=O)c4cccc(C#N)c4)c3Cl)CC2=O)CCO1  inhibition (enzyme activity, inhibitor; human, liver microsomes; 20 µM, 15 min): 45%
O=C(N[C@H](Cc1c[nH]c2ccccc12)C(=O)Nc1ccncc1)c1ccc(-c2cc(F)ccc2F)cc1F  inhibition (enzyme activity, inhibitor; human, liver microsomes; 1 µM): 47%
CCN(Cc1cnc2nc(N)nc(N)c2n1)c1ccc(C(=O)N2CCC(C(=O)OC)CC2)cc1  inhibition (enzyme activity, inhibitor, luciferase; 10 µM): -20%
COCCc1ccc(OCC(O)CNC(C)C)cc1 (centres unmarked)  AUC(0-inf) (human, plasma; oral, 100 mg, single dose, healthy volunteers): 770 ng·h/mL
NC(=O)C1CCN(C(=O)Cc2ccc(N(CCCO)Cc3cnc4nc(N)nc(N)c4n3)cc2)CC1  inhibition (enzyme activity, inhibitor, luciferase; 10 µM): -15.4%
Cc1nc2c([nH]1)c(=O)n(C)c(=O)n2Cc1ccco1  inhibition (enzyme activity, inhibitor; human, liver microsomes; 40 µM): -35%
NC(=O)C1CCCN1C(=O)Cc1ccc(N(CCCO)Cc2cnc3nc(N)nc(N)c3n2)cc1 (centres unmarked)  inhibition (enzyme activity, inhibitor, luciferase; 10 µM): -13.9%
CCc1cc(/C(C)=N/OCc2ccc(C3CCCCC3)c(C(F)(F)F)c2)ccc1CN1CC(C(=O)O)C1  inhibition (enzyme activity, inhibitor; human, liver microsomes; 200 µM, 20 min): 17.4%
Nc1nc(N)c2nc(CNc3cccc4ccccc34)cnc2n1  inhibition (enzyme activity, inhibitor, luciferase; 10 µM): 102%
CC1(CO)C(O[C@@H]2O[C@H](C(=O)O)[C@@H](O)[C@H](O)[C@H]2O)CC[C@@]2(C)C1CC[C@]1(C)C2CC=C2[C@H]3CC(C)(C)[C@H](O)[C@@H](O)[C@]3(CO)[C@H](O)C[C@]21C (some centres unmarked)  IC50 (enzyme activity, inhibitor, mass spectrometry; human, liver microsomes): > 90 µg/mL
